Legend:
Assay type in all cases: functional, cell-based
A549 = assay: Cytotoxicity against human A549 cells after 48 hrs by MTS assay; details: A549, 48 h
Procedure, shortened: (§1)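 Cells grown in RPMI 1640 with 10% FBS and penicillin/streptomycin at 37 °C under 5% CO2. Adherent lines were seeded at 1 × 10^4 cells/well and left to attach for 12 h. Compounds in DMSO were tested at 0.064, 0.32, 1.6, 8 and 40 μM, in triplicate, for 48 h, with cisplatin as positive control. MTS was then added and formazan dissolved in 20% SDS (12 h, room temperature). OD read at 490 nm; IC50 by Reed and Muench method.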

[1] = Cytotoxicity against human HL60 cells after 48 hrs by MTS assay; details: HL-60, 48 h; procedure, shortened: as §1
SMMC-7721 = assay: Cytotoxicity against human SMMC7721 cells after 48 hrs by MTS assay; details: SMMC-7721, 48 h; procedure, shortened: as §1
MCF7 = assay: Cytotoxicity against human MCF7 cells after 48 hrs by MTS assay; details: MCF7, 48 h; procedure, shortened: as §1
SW480 = assay: Cytotoxicity against human SW480 cells after 48 hrs by MTS assay; details: SW480, 48 h; procedure, shortened: as §1
[2] = Cytotoxicity against human BEAS2B cells after 48 hrs by MTS assay; details: BEAS-2B

SMILES	IC50 (A549) [µM]	IC50 [1] [µM]	IC50 (SMMC-7721) [µM]	IC50 (MCF7) [µM]	IC50 (SW480) [µM]	IC50 [2] [µM]
CO[C@@H]1C=C([C@@H]2C[C@H]3O[C@@]34[C@@]2(C)C[C@H](O)[C@@H]2[C@@]3(C)C=CC(=O)C(C)(C)C3=C(O)C(=O)[C@]24C)[C@@H](OC)O1	3.7	3.6	2.4	4.2	3.5	5
CC1(C)C(=O)C=C[C@@]2(C)C1=C(O)C(=O)[C@]1(C)[C@@H]2[C@@H](O)C[C@@]2(C)[C@H](C3=CC(=O)O[C@@H]3O)C[C@H]3O[C@]321	2.6	3.1	2.2	3.9	2.4	9.4
